Measurements from different studies.
Target: Bone morphogenetic protein receptor type-2 (BMPR2, Homo sapiens, UniProt Q13873)
One construct used (Q13873 27-1038): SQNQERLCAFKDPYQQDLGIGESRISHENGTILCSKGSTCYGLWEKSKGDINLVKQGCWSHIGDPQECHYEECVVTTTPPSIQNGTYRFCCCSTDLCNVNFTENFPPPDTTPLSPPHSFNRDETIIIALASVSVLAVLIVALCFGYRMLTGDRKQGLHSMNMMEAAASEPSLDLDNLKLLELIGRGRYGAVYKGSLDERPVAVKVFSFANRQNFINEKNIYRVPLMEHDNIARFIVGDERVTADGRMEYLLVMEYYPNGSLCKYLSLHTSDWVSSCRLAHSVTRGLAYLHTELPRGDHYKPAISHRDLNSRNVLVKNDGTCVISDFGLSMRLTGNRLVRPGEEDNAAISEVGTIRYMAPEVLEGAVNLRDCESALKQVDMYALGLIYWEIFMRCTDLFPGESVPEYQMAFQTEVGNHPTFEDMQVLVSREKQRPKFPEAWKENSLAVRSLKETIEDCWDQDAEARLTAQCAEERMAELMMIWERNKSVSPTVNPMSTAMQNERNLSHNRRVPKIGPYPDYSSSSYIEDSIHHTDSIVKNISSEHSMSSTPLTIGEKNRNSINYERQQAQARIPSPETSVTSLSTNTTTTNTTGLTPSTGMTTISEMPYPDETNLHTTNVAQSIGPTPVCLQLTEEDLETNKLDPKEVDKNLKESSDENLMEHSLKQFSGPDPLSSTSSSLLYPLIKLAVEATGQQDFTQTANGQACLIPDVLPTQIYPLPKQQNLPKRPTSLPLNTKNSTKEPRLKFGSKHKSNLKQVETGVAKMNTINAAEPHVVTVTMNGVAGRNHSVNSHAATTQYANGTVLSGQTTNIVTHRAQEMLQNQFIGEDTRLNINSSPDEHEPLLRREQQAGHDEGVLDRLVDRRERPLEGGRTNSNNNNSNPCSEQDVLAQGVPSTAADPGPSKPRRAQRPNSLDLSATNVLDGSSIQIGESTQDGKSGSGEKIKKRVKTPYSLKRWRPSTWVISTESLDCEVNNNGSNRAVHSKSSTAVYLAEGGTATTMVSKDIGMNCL

| SMILES | read-out | technique | concentration | remaining binding [%] |
| --- | --- | --- | --- | --- |
| O=C(NCCCN1CCOCC1)c1ccc(Nc2nccc(-c3cc4ccccc4s3)n2)cc1 | binding | competition with immobilised ligand | 1 µM | 66 |
| CSc1cccnc1N1CCN(Cc2nc3ccccc3[nH]2)CC1 | cell-free assay | competition with immobilised ligand | 1 µM | 80 |
| CC(C)(C)c1ccc(-c2nc(CBr)nn2-c2cccc(O)c2)cc1 | cell-free assay | competition with immobilised ligand | 10 µM | 81 |
| C[C@@H]1CN(c2ccc3ncc(-c4ccc5[nH]nc(C6CC6)c5c4)n3n2)C[C@H](C)O1 | binding | competition with immobilised ligand | 50 nM | 89 |
| CNC(=O)[C@@H]1CC[C@@H](n2c(-c3ccc4cnccc4c3)nc3ccc(C(=O)NCc4cccc(C(N)=O)c4)cc32)C1 | binding | competition with immobilised ligand | 1 µM | 0.25 |
| CCN1CCN(Cc2ccc(C(=O)Nc3ccc(C)c(Oc4ccc5c(c4)CC(=O)N5)c3)cc2C(F)(F)F)CC1 | binding | competition with immobilised ligand | 1 µM | 100 |
| Cc1cnn2ncc(-c3ccnc(N(C)C)n3)c2c1 | binding | – | 1 µM | 99 |
| O=C(c1ccc(Nc2nccc(-c3cc4ccccc4s3)n2)cc1)N1CCC(N2CCCC2)CC1 | binding | competition with immobilised ligand | 1 µM | 67 |
| COc1cccc(CNC(=O)c2nc3scc(COCc4ccc(C(=O)O)cc4)c3c(=O)[nH]2)c1 | cell-free assay | competition with immobilised ligand | 1 µM | 71.8 |
| O=C(c1ccc(Nc2ncc(Cl)c(-c3ccc(Cl)s3)n2)cc1)N1CCC(N2CCCC2)CC1 | binding | competition with immobilised ligand | 1 µM | 28 |
| N[C@H]1CCN(c2nccc(-c3cnn4ncccc34)n2)C1 | binding | – | 1 µM | 100 |
| COc1cnc(Nc2cccc(S(N)(=O)=O)c2)nc1N1CCN(c2ccccc2)C(=O)C1 | binding | competition with immobilised ligand | 1 µM | 0 |
| F[C@@H]1CCN(c2nccc(-c3cnn4ncccc34)n2)C1 | binding | – | 1 µM | 100 |
| C[C@@H]1CN(c2cc(-c3nn(C)c4ccc(OC5(C)CC5)cc34)ncn2)C[C@H](C)O1 | cell-free assay | competition with immobilised ligand | 1 µM | 54 |
| C[C@@H]1CCN(c2nccc(-c3cnn4ncccc34)n2)C1 | binding | – | 1 µM | 90 |
| CC(=O)N1CCC(c2ccc(C(=O)NC3=NCCN3)cc2C(F)(F)F)CC1 | cell-free assay | competition with immobilised ligand | 1 µM | 100 |
| CN(c1nccc(-c2cnn3ncccc23)n1)C1CC1 | binding | – | 1 µM | 100 |
| O=C(NCc1ncc(C(F)(F)F)cc1Cl)c1ccc2c(c1)C1(CCS(=O)(=O)CC1)[C@H](C1CC1)N2S(=O)(=O)c1ccc(F)cc1 | cell-free assay | competition with immobilised ligand | 1 µM | 80 |
| COc1ccnn2ncc(-c3ccnc(N(C)C)n3)c12 | binding | – | 1 µM | 65 |
| O=C(O)c1cc(-c2ccc(C3CCNCC3)cc2)c2ccc(-c3ccc(C(F)(F)F)cc3)cc2c1 | cell-free assay | competition with immobilised ligand | 1 µM | 100 |
| CN(C)c1nccc(-c2cnc3ncccn23)n1 | binding | – | 1 µM | 67 |
| O=C(NCC1CCOCC1)c1n[nH]cc1NC(=O)c1c(F)cccc1F | binding | competition with immobilised ligand | 1 µM | 86 |
| CS(=O)(=O)N1CCCC(NC(=O)[C@H](CCC2CCCCC2)NC(=O)c2ccc(CNC(=O)c3cnc4ccccn34)cc2)C1 (stereo partly drawn) | cell-free assay | competition with immobilised ligand | 0.1 µM | 100 |
| N#Cc1ccccc1CSc1nnc2c(n1)[nH]c1ccccc12 | binding | competition with immobilised ligand | 10 µM | 90 |
